Reference: the M2OR odorant receptor database

How the values were obtained:
Conditions in all cases: stereoisomer not certain
UniProt Q7TRW1 = target: T1, UniProt Q7TRW1
T1 sequence (whole entry): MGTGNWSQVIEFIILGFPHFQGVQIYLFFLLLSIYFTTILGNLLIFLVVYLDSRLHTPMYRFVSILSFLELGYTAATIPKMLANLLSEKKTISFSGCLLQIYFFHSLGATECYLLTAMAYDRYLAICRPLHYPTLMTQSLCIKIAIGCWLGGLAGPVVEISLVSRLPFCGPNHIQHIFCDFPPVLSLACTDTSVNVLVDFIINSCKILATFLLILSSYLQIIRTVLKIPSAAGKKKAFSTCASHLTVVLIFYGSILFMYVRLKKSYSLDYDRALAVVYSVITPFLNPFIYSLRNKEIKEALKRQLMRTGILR
Procedure, shortened: (§1)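 Whether a receptor–molecule pair is responsive (active) rests on the original authors' judgment that its measured signal was statistically different from baseline. Pairs without that judgment are non-responsive (inactive). Sources used varied assay methods, commonly transient luciferase assays in mammalian cell lines.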

UniProt Q7TRX0 = target: T2, UniProt Q7TRX0
T2 sequence (whole entry): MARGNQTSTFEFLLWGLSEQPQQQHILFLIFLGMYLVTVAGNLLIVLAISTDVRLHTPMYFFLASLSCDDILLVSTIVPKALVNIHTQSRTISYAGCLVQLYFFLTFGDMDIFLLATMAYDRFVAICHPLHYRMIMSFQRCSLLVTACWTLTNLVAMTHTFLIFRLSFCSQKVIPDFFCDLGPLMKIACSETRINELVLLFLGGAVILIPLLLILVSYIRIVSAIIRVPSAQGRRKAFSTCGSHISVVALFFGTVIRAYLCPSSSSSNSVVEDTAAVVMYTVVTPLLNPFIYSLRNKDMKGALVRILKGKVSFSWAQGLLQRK
Procedure, shortened: as §1

UniProt Q8VEU7 = target: T3, UniProt Q8VEU7
T3 sequence (whole entry): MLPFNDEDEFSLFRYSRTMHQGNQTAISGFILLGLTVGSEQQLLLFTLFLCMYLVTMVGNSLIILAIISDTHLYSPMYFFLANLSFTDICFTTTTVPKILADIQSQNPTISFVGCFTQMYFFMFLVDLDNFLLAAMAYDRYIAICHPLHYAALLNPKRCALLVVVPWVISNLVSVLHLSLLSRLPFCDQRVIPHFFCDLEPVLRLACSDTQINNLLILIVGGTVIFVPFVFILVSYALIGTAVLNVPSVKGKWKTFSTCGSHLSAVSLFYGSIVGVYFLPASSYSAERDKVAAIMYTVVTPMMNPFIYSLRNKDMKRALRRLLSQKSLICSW
Procedure, shortened: as §1

UniProt Q8VF05 = target: T4, UniProt Q8VF05
T4 sequence (whole entry): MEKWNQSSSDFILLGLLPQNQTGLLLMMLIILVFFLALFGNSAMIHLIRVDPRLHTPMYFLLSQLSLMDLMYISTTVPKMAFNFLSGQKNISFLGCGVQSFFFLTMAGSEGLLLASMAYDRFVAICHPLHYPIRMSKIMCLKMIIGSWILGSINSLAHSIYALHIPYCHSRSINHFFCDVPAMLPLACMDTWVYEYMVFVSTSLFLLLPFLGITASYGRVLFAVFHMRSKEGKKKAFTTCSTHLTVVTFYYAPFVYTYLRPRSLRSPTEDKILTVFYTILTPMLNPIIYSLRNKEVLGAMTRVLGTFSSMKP
Procedure, shortened: as §1

UniProt Q7TS17 = target: UniProt Q7TS17
Procedure, shortened: as §1

UniProt Q7TS37 = target: UniProt Q7TS37
Procedure, shortened: as §1

UniProt Q7TS40 = target: UniProt Q7TS40
Procedure, shortened: as §1

UniProt Q7TRR8 = target: T5, UniProt Q7TRR8
T5 sequence (whole entry): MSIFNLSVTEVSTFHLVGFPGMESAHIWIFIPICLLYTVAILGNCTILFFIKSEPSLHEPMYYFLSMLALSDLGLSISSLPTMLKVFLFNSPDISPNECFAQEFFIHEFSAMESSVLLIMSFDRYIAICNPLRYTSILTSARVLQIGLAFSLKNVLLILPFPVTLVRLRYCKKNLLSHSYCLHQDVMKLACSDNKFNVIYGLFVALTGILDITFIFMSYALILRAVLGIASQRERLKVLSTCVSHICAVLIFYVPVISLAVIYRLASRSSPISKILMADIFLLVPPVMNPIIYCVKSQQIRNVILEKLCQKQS
Procedure, shortened: as §1
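Note: active if original authors judged signal statistically different from baseline.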

UniProt Q7TS40, sequence (Q7TS40 as listed by the source): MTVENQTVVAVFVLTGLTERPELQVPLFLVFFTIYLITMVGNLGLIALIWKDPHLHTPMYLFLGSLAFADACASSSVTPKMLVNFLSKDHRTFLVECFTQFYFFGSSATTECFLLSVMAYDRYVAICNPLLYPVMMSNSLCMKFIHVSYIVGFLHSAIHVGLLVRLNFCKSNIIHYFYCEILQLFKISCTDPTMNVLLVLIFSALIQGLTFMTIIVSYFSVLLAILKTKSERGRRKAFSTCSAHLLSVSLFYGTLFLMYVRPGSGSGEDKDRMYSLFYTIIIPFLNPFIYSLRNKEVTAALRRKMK
UniProt Q7TS17, sequence (Q7TS17 as listed by the source): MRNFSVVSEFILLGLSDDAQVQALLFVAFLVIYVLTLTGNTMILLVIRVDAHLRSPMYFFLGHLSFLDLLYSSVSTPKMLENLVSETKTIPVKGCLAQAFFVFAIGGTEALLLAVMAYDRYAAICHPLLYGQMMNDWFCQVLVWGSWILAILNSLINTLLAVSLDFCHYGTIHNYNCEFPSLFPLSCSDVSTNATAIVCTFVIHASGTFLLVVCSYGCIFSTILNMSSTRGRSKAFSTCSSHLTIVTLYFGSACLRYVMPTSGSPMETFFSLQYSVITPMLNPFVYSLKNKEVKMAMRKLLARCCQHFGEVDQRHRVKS
UniProt Q7TS37, sequence (Q7TS37 as listed by the source): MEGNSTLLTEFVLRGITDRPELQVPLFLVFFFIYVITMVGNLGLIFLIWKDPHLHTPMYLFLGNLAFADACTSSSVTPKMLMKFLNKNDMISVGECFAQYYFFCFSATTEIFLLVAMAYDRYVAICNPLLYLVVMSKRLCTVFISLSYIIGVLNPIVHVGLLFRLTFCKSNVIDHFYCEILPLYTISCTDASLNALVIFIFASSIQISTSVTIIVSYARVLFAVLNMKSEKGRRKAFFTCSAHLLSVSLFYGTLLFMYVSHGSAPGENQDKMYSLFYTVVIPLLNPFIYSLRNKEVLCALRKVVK

With `CCCCCC(=O)CC` the “odorant receptor agonist call” value (UniProt Q7TRW1) was “inactive”, the “odorant receptor agonist call” value (UniProt Q7TRX0) was “active” and the “odorant receptor agonist call” value (UniProt Q8VEU7) was “inactive”. For the same compound, the “odorant receptor agonist call” value (UniProt Q8VF05) was “active”.
`O=C1CCOc2ccccc21` was tested, and the “odorant receptor agonist call” value (UniProt Q7TRW1) was “inactive”, the “odorant receptor agonist call” value (UniProt Q7TRX0) was “inactive” and the “odorant receptor agonist call” value (UniProt Q7TS17) was “active”. For the same compound, the “odorant receptor agonist call” value (UniProt Q7TS37) was “active”, the “odorant receptor agonist call” value (UniProt Q7TS40) was “inactive” and the “odorant receptor agonist call” value (UniProt Q8VEU7) was “inactive”. The “odorant receptor agonist call” value (UniProt Q8VF05) was “active”.
`CCCCC(=O)O` was tested, and the “odorant receptor agonist call” value (UniProt Q7TRR8) was “inactive”, the “odorant receptor agonist call” value (UniProt Q7TRW1) was “inactive” and the “odorant receptor agonist call” value (UniProt Q7TRX0) was “inactive”. For the same compound, the “odorant receptor agonist call” value (UniProt Q8VEU7) was “inactive” and the “odorant receptor agonist call” value (UniProt Q8VF05) was “inactive”.
For `COc1cc(C(=O)O)ccc1O`, the “odorant receptor agonist call” value (UniProt Q7TRW1) was “inactive”, the “odorant receptor agonist call” value (UniProt Q7TRX0) was “inactive” and the “odorant receptor agonist call” value (UniProt Q8VEU7) was “inactive”. The “odorant receptor agonist call” value (UniProt Q8VF05) was “inactive”.
`CCCCC(C)=O` was tested, and the “odorant receptor agonist call” value (UniProt Q7TRW1) was “inactive”, the “odorant receptor agonist call” value (UniProt Q7TRX0) was “inactive” and the “odorant receptor agonist call” value (UniProt Q8VEU7) was “inactive”. The “odorant receptor agonist call” value (UniProt Q8VF05) was “active”.
For `CCCC(C)=O`, the “odorant receptor agonist call” value (UniProt Q7TRW1) was “inactive”, the “odorant receptor agonist call” value (UniProt Q8VEU7) was “inactive” and the “odorant receptor agonist call” value (UniProt Q8VF05) was “active”.
In the case of `C=C(C)C1CCC(C)C(O)C1` (centres undefined), the “odorant receptor agonist call” value (UniProt Q7TRX0) was “inactive”.
With `CCC(=O)C(=O)CC` the “odorant receptor agonist call” value (UniProt Q7TRW1) was “inactive”, the “odorant receptor agonist call” value (UniProt Q7TRX0) was “inactive” and the “odorant receptor agonist call” value (UniProt Q8VEU7) was “inactive”. The “odorant receptor agonist call” value (UniProt Q8VF05) was “active”.
In the case of `c1ccccc1`, the “odorant receptor agonist call” value (UniProt Q7TRW1) was “inactive”, the “odorant receptor agonist call” value (UniProt Q7TRX0) was “inactive” and the “odorant receptor agonist call” value (UniProt Q8VEU7) was “inactive”. The “odorant receptor agonist call” value (UniProt Q8VF05) was “active”.
`CCCCCCCCCCO` was tested, and the “odorant receptor agonist call” value (UniProt Q7TRW1) was “inactive”, the “odorant receptor agonist call” value (UniProt Q7TRX0) was “inactive” and the “odorant receptor agonist call” value (UniProt Q8VEU7) was “inactive”. For the same compound, the “odorant receptor agonist call” value (UniProt Q8VF05) was “inactive”.
For `COC(OC)c1ccccc1`, the “odorant receptor agonist call” value (UniProt Q7TRX0) was “inactive”.
In the case of `Cc1ccc(C(C)C)c(O)c1`, the “odorant receptor agonist call” value (UniProt Q7TRX0) was “inactive”.
In the case of `CC=Cc1ccc(OC)cc1`, the “odorant receptor agonist call” value (UniProt Q7TRX0) was “inactive”.
`CCCCCCCCS` was tested, and the “odorant receptor agonist call” value (UniProt Q7TRW1) was “inactive”, the “odorant receptor agonist call” value (UniProt Q7TRX0) was “inactive” and the “odorant receptor agonist call” value (UniProt Q8VEU7) was “inactive”. For the same compound, the “odorant receptor agonist call” value (UniProt Q8VF05) was “inactive”.
With `CCCCCCCCC=CC=O` the “odorant receptor agonist call” value (UniProt Q7TRX0) was “inactive”.
In the case of `CCC(C)O` (centres undefined), the “odorant receptor agonist call” value (UniProt Q7TRX0) was “inactive”.
In the case of `Cc1ccc2c(c1)OCC(=O)CO2`, the “odorant receptor agonist call” value (UniProt Q7TRX0) was “inactive”.
With `CCCCCCC(C)=O` the “odorant receptor agonist call” value (UniProt Q7TRW1) was “inactive”, the “odorant receptor agonist call” value (UniProt Q7TRX0) was “inactive” and the “odorant receptor agonist call” value (UniProt Q8VEU7) was “inactive”. The “odorant receptor agonist call” value (UniProt Q8VF05) was “inactive”.
